# From ChEMBL document CHEMBL4052594, “Discovery of Pyrrolidine-Containing GPR40 Agonists: Stereochemistry Effects a Change in Binding Mode” (J Med Chem, 2017)
# Columns and labels:
# [1] = target: Free fatty acid receptor 1 (Mus musculus, UniProt Q76JU9); assay: Agonist activity at mouse GPR40 expressed in CHO-A12 cells assessed as increase in intracellular calcium flux measured for 100 secs by FLIPR assay; type: functional, cell-based
# [2] = target: Free fatty acid receptor 1 (Mus musculus) (UniProt Q76JU9); assay: Intrinsic activity at mouse GPR40 expressed in CHO-A12 cells assessed as increase in intracellular calcium flux at 8.3 uM measured for 100 secs by FLIPR assay […]; type: functional, cell-based
# [3] = target: T1, Free fatty acid receptor 1 (Homo sapiens, UniProt O14842); assay: Agonist activity at human GPR40 expressed in CHO-A12 cells assessed as increase in intracellular calcium flux measured for 100 secs by FLIPR assay; type: functional, cell-based
# [4] = target: T1, Free fatty acid receptor 1; assay: Binding affinity to human GPR40 expressed in HEK293 cell membranes after 1 hr by radioligand displacement based scintillation counting method
# Procedure, shortened: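 Binding of human GPR40 measured as Ki against a radioligand. Mean of at least two runs. Displacement of the label appears as a negative slope and potentiation as a positive one.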
# [5] = target: T2, PPARgamma (Homo sapiens, UniProt P37231); assay: Transactivation of human Gal4 fused PPARgamma-LBD expressed in HEK293 cells at 4.8 uM after 18 hrs by luciferase reporter gene assay relative to […]; type: cell-based; details: HEK293 cells expressing Gal4-fused human PPARgamma-LBD
# T2 sequence (P37231 whole entry): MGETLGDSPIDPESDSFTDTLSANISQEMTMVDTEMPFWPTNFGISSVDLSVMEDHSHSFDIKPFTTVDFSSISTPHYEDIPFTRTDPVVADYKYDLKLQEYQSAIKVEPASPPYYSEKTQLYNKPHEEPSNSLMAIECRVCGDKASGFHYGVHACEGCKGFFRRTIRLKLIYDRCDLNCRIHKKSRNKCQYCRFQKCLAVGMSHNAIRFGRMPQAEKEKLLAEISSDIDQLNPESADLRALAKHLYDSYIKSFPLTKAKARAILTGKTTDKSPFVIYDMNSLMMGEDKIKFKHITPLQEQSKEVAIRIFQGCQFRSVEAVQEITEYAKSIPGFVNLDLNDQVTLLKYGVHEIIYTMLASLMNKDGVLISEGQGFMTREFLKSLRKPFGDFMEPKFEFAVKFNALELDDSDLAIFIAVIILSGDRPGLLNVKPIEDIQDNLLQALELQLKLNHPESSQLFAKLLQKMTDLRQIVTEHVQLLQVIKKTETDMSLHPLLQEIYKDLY
# [6] = target: T3, Peroxisome proliferator-activated receptor gamma (Homo sapiens, UniProt P37231); assay: Transactivation of human Gal4 fused PPARgamma-LBD expressed in HEK293 cells after 18 hrs by luciferase reporter gene assay; type: cell-based
# T3 sequence (P37231 whole entry): T2 sequence (P37231 whole entry)
# Procedure, shortened: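 Gal4 gene reporter transactivation assay for PPARγ; EC50 and Ymax reported.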
# Chain of Free fatty acid receptor 1 (Mus musculus, UniProt Q76JU9) (Q76JU9 whole entry): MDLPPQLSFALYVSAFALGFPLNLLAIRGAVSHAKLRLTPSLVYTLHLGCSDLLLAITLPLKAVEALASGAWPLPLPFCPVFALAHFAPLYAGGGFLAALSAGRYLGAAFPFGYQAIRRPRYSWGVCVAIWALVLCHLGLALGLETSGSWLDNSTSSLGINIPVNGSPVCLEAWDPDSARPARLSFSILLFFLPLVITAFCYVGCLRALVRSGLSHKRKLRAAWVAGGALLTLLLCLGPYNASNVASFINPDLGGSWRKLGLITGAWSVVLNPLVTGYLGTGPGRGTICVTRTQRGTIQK
# Chain of Free fatty acid receptor 1 (Mus musculus) (Q76JU9 whole entry): as above
# T1 sequence (O14842 whole entry): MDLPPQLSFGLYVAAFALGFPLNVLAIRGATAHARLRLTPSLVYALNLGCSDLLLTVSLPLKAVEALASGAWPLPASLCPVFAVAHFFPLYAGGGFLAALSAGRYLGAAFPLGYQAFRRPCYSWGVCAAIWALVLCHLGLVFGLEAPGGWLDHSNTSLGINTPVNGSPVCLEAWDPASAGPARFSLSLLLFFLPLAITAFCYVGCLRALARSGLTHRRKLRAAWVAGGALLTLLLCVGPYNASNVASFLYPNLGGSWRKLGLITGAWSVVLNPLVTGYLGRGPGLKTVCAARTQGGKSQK
EC50 [1],Intrinsic activity [2],EC50 [3],Ki [4],EC50 [6],Compound,"Emax at 18 h, 4.8 µM [5]","Activity ([6]; human, hek293, 18 h)"
3200 nM,120%,360 nM,–,–,O=C(O)C[C@@H]1CCCN1c1ccc(Oc2ccc(Cl)cc2Cl)cc1,–,–
> 33000 nM,–,11000 nM,–,–,"O=C(O)CC1CCCCCN1c1ccc(OCc2ccc(Cl)cc2Cl)cc1 (single isomer, unassigned; enantiomer 2)",–,–
1500 nM,34%,120 nM,10 nM,–,Cc1cc(OCc2ccccc2)ccc1Oc1ccc(N2C[C@@H](C(F)(F)F)C[C@H]2CC(=O)O)cc1,–,–
> 16000 nM,–,680 nM,–,–,O=C(O)C[C@@H]1CCCN1c1ccc(Oc2cccc(Cl)c2)cc1,–,–
> 33000 nM,–,6200 nM,–,–,Cc1ccccc1Cc1ccc(N2[C@H](CC(=O)O)CC[C@@H]2C)cc1,–,–
> 33000 nM,–,> 33000 nM,–,–,Cc1ccccc1COc1ccc(N2CCC[C@H]2CC(=O)O)cc1C,–,–
270 nM,36%,82 nM,–,–,Cc1cccc(C)c1Oc1ccc(N2C[C@@H](C(F)(F)F)C[C@H]2CC(=O)O)cc1,–,–
1100 nM,140%,1700 nM,–,–,COc1ccc(F)c(-c2ccc(Cc3ccc(N4C[C@H](C(F)(F)F)C[C@H]4CC(=O)O)cc3)c(C)c2)c1,–,–
> 33000 nM,–,> 33000 nM,–,–,O=C(O)CC1CCN(c2ccc(OCc3ccc(Cl)cc3Cl)cc2)C1 (stereo not given),–,–
> 16000 nM,–,2100 nM,–,–,O=C(O)C1CCN(c2ccc(OCc3ccc(Cl)cc3Cl)cc2)C1 (stereo not given),–,–
2400 nM,83%,260 nM,–,–,Cc1cccc(Oc2ccc(N3CCC[C@H]3CC(=O)O)cc2)c1,–,–
1900 nM,27%,120 nM,310 nM,–,Cc1ccccc1Cc1ccc(N2CC[C@H](C)[C@H]2CC(=O)O)cc1,–,–
> 33000 nM,–,220 nM,–,–,O=C(O)C[C@@H]1CCCN1c1ccc(OCc2ccc(Cl)cc2Cl)cn1,–,–
740 nM,44%,170 nM,–,–,O=C(O)C[C@@H]1C[C@H](C(F)(F)F)CN1c1ccc(Oc2ccccc2OC(F)(F)F)cc1,–,–
> 33000 nM,–,> 33000 nM,–,–,Cc1ccccc1[S+]([O-])c1ccc(N2CCC[C@H]2CC(=O)O)cc1 (mixture of isomers),–,–
710 nM,54%,67 nM,73 nM,–,Cc1ccccc1Cc1ccc(N2C[C@@H](C(F)(F)F)C[C@H]2CC(=O)O)cc1,–,–
500 nM,100%,110 nM,60 nM,–,Cc1cccc(Oc2ccc(N3C[C@@H](C(F)(F)F)C[C@H]3CC(=O)O)cc2)c1C,–,–
> 33000 nM,–,74 nM,180 nM,–,Cc1ccccc1Cc1ccc(N2C[C@@H](F)C[C@H]2CC(=O)O)cc1,–,–
430 nM,50%,82 nM,13 nM,–,Cc1c(Cl)cccc1Oc1ccc(N2C[C@@H](C(F)(F)F)C[C@H]2CC(=O)O)cc1,–,–
1100 nM,43%,140 nM,360 nM,–,Cc1ccccc1Cc1ccc(N2C[C@@H](C)C[C@H]2CC(=O)O)cc1,–,–
> 17000 nM,–,880 nM,–,–,O=C(O)C[C@H]1CCCN1c1ccc(OCc2ccc(Cl)cc2Cl)cc1,–,–
1300 nM,72%,3500 nM,–,–,O=C(O)C[C@@H]1CCCN1c1ccc(Oc2ccccc2-c2ccccc2)cc1,–,–
> 33000 nM,–,> 17000 nM,–,–,"O=C(O)CC1CCCCN1c1ccc(OCc2ccc(Cl)cc2Cl)cc1 (single isomer, unassigned; enantiomer 2)",–,–
> 33000 nM,–,4600 nM,> 33000 nM,–,Cc1ccccc1C(=O)c1ccc(N2CCC[C@H]2CC(=O)O)cc1,–,–
> 33000 nM,–,450 nM,1800 nM,–,Cc1ccccc1COc1ccc(N2CCC[C@H]2CC(=O)O)cn1,–,–
> 33000 nM,–,> 33000 nM,–,–,Cc1ccccc1S(=O)(=O)c1ccc(N2CCC[C@H]2CC(=O)O)cc1,–,–

EC50 [1],Intrinsic activity [2],EC50 [3],Ki [4],EC50 [6],Compound,"Emax at 18 h, 4.8 µM [5]","Activity ([6]; human, hek293, 18 h)"
440 nM,88%,260 nM,–,–,O=C(O)C[C@@H]1CCN1c1ccc(OCc2ccc(Cl)cc2Cl)cc1,–,–
> 33000 nM,–,1300 nM,–,–,CN(C)c1cccc(Oc2ccc(N3CCC[C@H]3CC(=O)O)cc2)c1,–,–
> 33000 nM,–,1700 nM,–,–,CCOc1ccccc1Oc1ccc(N2CCC[C@H]2CC(=O)O)cc1,–,–
1900 nM,160%,220 nM,310 nM,–,COc1ccc(F)c(-c2ccc(Cc3ccc(N4CCC[C@H]4CC(=O)O)cc3)c(C)c2)c1,–,–
5600 nM,69%,74 nM,4400 nM,32000 nM,Cc1ccccc1Oc1ccc(N2CCC[C@H]2CC(=O)O)cc1,27%,–
> 33000 nM,–,150 nM,1300 nM,–,Cc1ccccc1Cc1ccc(N2CCC[C@H]2CC(=O)O)cc1,–,Not Active
> 17000 nM,–,570 nM,–,–,Cc1ccccc1Sc1ccc(N2CCC[C@H]2CC(=O)O)cc1,–,–
> 33000 nM,–,> 33000 nM,–,–,"O=C(O)CC1CCCCN1c1ccc(OCc2ccc(Cl)cc2Cl)cc1 (single isomer, unassigned; enantiomer 1)",–,–
> 16000 nM,–,6400 nM,–,–,"O=C(O)CC1CCCCCN1c1ccc(OCc2ccc(Cl)cc2Cl)cc1 (single isomer, unassigned; enantiomer 1)",–,–
53 nM,210%,150 nM,–,–,COc1ccc(F)c(-c2ccc(Cc3ccc(N4C[C@@H](C(F)(F)F)C[C@@H]4CC(=O)O)cc3)c(C)c2)c1,–,–
6900 nM,50%,150 nM,1300 nM,–,O=C(O)C[C@@H]1CCCN1c1ccc(Oc2ccccc2F)cc1,–,–
14000 nM,70%,8900 nM,–,–,Cc1cc(OCc2ccc(Cl)cc2Cl)ccc1N1CCC[C@H]1CC(=O)O,–,–
3000 nM,83%,310 nM,–,–,COc1ccc(F)c(-c2cccc(Oc3ccc(N4CCC[C@H]4CC(=O)O)cc3)c2C)c1,–,–
> 17000 nM,–,6500 nM,–,–,CC(C)(C)c1ccccc1Oc1ccc(N2CCC[C@H]2CC(=O)O)cc1,–,–
960 nM,76%,–,9000 nM,–,CO[C@H]1C[C@@H](CC(=O)O)N(c2ccc(Oc3ccccc3C)cc2)C1,–,–
1300 nM,42%,310 nM,–,–,O=C(O)C[C@@H]1C[C@H](C(F)(F)F)CN1c1ccc(Oc2ccccc2C(F)(F)F)cc1,–,–
> 33000 nM,–,> 17000 nM,> 25000 nM,–,Cc1ccccc1Cc1ccc(N2C[C@@H](c3ccccc3)C[C@H]2CC(=O)O)cc1,–,–
> 33000 nM,–,520 nM,–,–,COc1ccc(Oc2ccc(N3CCC[C@H]3CC(=O)O)cc2)cc1,–,–
> 33000 nM,–,490 nM,–,–,Cc1ccc(Oc2ccc(N3CCC[C@H]3CC(=O)O)cc2)cc1,–,–
170 nM,41%,–,39 nM,–,COc1ccc(Oc2ccc(N3C[C@@H](C(F)(F)F)C[C@H]3CC(=O)O)cc2)c(C)c1,–,–
> 33000 nM,–,290 nM,–,–,O=C(O)C[C@@H]1CCCN1c1ccc(Oc2ccc(Cl)cc2)cc1,–,–
> 33000 nM,–,> 33000 nM,23000 nM,–,Cc1ccccc1Cc1ccc(N2CCC[C@@]2(C)CC(=O)O)cc1,–,–
> 17000 nM,–,13000 nM,–,–,O=C(O)C[C@H]1CCN1c1ccc(OCc2ccc(Cl)cc2Cl)cc1,–,–
> 33000 nM,–,11000 nM,–,–,Cc1ccccc1Cc1ccc(N2CC[C@H](c3ccccc3)[C@H]2CC(=O)O)cc1,–,–
> 33000 nM,–,5000 nM,–,–,O=C(O)C1CC(=O)N(c2ccc(OCc3ccc(Cl)cc3Cl)cc2)C1 (stereo not given),–,–
> 16000 nM,–,560 nM,6500 nM,–,O=C(O)C[C@@H]1CCCN1c1ccc(Oc2ccccc2)cc1,–,–
